An excerpt weighted towards active compounds, which were near 3.9% of everything screened.
OX1R antag-1: human HCRTR1 antagonism. actives 0.43% (n = 330,000). inhibition, % at 5 µM. CHO/OX1R cells, Fluo-8 calcium fluorescence, orexin A. O43613;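 active = inhibition above its plate's threshold, mean inhibition of all tested compounds on the plate plus 3 SD, cut at about 37% in these data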;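 note: 0% = orexin A challenge wells and 100% = SB-334867-A antagonist wells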
Target sequence (O43613 whole entry, looked up): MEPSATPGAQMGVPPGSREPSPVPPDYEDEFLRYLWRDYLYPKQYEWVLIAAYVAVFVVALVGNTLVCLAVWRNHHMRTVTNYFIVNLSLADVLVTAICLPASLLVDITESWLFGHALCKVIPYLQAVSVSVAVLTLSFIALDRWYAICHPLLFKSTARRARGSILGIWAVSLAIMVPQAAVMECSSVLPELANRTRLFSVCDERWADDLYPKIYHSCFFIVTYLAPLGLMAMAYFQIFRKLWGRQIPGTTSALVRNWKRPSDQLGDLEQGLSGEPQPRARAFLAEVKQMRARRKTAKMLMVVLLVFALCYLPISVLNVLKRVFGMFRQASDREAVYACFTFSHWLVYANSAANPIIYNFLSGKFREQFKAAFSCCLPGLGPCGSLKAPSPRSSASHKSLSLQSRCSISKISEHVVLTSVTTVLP
TAAR1 antagonist: human TAAR1 antagonism; Q96RJ0; CHO RD-HGA16 TAAR1, Fluo-8 calcium fluorescence, antagonist; inhibition, % at 3 µM; actives 1.5% (n = 360,000); AID 624466;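 active = inhibition above a per-plate cutoff, the mean inhibition of test compounds on that plate plus 3 SD, cut at about 49% in these data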;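 note: 0% = DMSO plus EC80 beta-PEA response and 100% = DMSO alone without agonist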
Target sequence (Q96RJ0 whole entry, looked up): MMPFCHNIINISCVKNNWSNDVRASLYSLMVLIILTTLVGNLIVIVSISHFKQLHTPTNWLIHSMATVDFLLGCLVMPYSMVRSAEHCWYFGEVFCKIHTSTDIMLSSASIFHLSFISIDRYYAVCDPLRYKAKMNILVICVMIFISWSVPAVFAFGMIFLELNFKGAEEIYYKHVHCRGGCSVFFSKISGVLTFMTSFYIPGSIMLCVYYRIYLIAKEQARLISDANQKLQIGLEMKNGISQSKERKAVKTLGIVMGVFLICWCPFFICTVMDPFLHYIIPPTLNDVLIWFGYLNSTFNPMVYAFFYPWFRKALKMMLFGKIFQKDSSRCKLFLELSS
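Test system: RD-HGA16 CHO cells with stable hTAAR1 and Gα16 / Probe or stimulus: EC80 β-phenethylamine stimulus / Times: seeding 17-24 h prior, 75-min 37 °C, 30-min RT dye loading / Detection: Fluo-8 calcium-sensitive fluorescence / Read-out basis: % inhibition scaled between DMSO and EC80 PEA controls / Repeats: singlicate, one well per test compound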
CHO parental Ca: signal in parental CHO cells, OX1R antagonist counter-screen; parental CHO-K1, ATP-induced calcium, Fluo-8 fluorescence; inhibition, % at 5.6 µM; actives 0.63% (n = 330,000);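 active = inhibition above that plate's mean sample inhibition plus 3 SD, cut at about 26% in these data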;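 note: 0% = ATP-challenged DMSO wells and 100% = DMSO wells without ATP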
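Material – parental CHO cells · Reagent – ATP stimulus · Compound – single nominal dose of 5.6 µM per compound · Detection – Fluo-8 fluorescence · Read-out basis – percent inhibition of calcium signal · Controls – ATP-challenged DMSO wells low, unchallenged DMSO wells high · Repeats – no replicates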
OX1R antag-2: blocks the human orexin 1 receptor | OX1R-expressing cells, FRET antagonist read-out | AID 485270 | actives 1.8% (n = 330,000) | inhibition, % at 6.6 µM; in the data active = inhibition mostly above about 38%, no sharp cut-off; inactive = mostly below about 40%;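 note: 0% = agonist challenge alone and 100% = reference antagonist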
TAAR1 agonist: human TAAR1 agonism | Q96RJ0 | CHO RD-HGA16 TAAR1, Fluo-8 calcium fluorescence; vehicle wells 0%, saturating PEA agonist 100% | activation, % at 3 µM | actives 0.99% (n = 360,000);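 active = activation above the mean activation of all test compounds in the run plus 3 SD, cut at about 38% in these data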
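test system = CHO RD-HGA16 cells carrying human TAAR1 plus Gα16 | schedule = 17-24 h seeding, 75 min 37 °C dye, 30 min RT | compound dosing = 3 µM single concentration | control set = DMSO and PEA EC100 | replicates = n 1 | signal = Fluo-8 fluorescence, 5 s baseline then 140 s kinetic read | measure = percent activation vs PEA EC100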
Numbers without * were called inactive; nt = not tested or not shown.

SMILES | OX1R antag-1 | TAAR1 antagonist | CHO parental Ca | OX1R antag-2 | TAAR1 agonist
CC(=O)OC1COC(n2c(O)c(N=NC(N)=S)c3ccccc32)C(OC(C)=O)C1OC(C)=O (centres undefined) | -7.1 | 6.2 | -9.5 | 18.9 | 4.3
CC(C)n1c(CNC(=O)c2ccccc2F)nnc1SCC(=O)c1ccc(F)cc1 | nt | -15.9 | nt | nt | 38.8*
O=[N+]([O-])c1ccc(S(=O)(=O)NCCc2ccncc2)cc1 | -15.6 | 15.3 | -4.3 | 42.9* | 3.2
CCOc1ccccc1-c1nc(-c2ccc(NC(=O)Cc3ccc(OC)cc3)cc2)no1 | -5.4 | -11.6 | 4.3 | 21.7 | 5.1
COC(=O)c1ccc(NS(=O)(=O)c2ccc(SC)cc2)cc1 | -2.8 | -1.4 | 1.4 | 12.0 | 28.1
Cc1ccc(C)c(S(=O)(=O)N2CCCCC2CCNC(=O)C(=O)NCc2ccco2)c1 (centres undefined) | 17.1 | -0.9 | -36.5 | 41.1* | -1.4
CCn1cc([N+](=O)[O-])c(C(=O)N2N=C(c3ccc(O)c(OC)c3)CC2c2ccccc2O)n1 (centres undefined) | -15.8 | 27.6 | -23.4 | 13.8 | 11.6
O=C(COC(=O)CC1CCCC1)Nc1ccc(Cl)cc1 | nt | 4.5 | nt | nt | 13.9
c1ccc(-c2nc(NC3CCCC3)c3ccccc3n2)cc1 | -43.8 | 10.6 | -21.2 | 49.4* | 5.8
CCOC1(OCC)N=C(N)C2(C#N)C(c3ccc(NC(C)=O)cc3)C12C#N (centres undefined) | -9.7 | -14.8 | 1.7 | 39.7 | 2.1
CC(C)(C)NC(=O)c1ccc2nsnc2c1 | 6.2 | 6.2 | -5.4 | 66.9* | -0.7
CCN(CC)S(=O)(=O)c1cccc(NC(=O)COC(=O)c2[nH]c(C)c(C(C)=O)c2C)c1 | nt | 55.0* | nt | nt | 16.8
COc1ccc(OC)c(NC(=O)COc2cc(O)c3c(c2)OC(C)(C)CC3=O)c1 | nt | 42.3 | nt | nt | 0.8
Cc1cccc(CN2CCN(C3CN(Cc4ccc([N+](=O)[O-])cc4)S(=O)(=O)C3)CC2)c1 (centres undefined) | nt | -5.9 | nt | nt | 5.2
CCc1cnc(Nc2nc(C(N)Cc3ccc(F)cc3)cs2)nc1 (centres undefined) | nt | -5.0 | nt | nt | 34.9
COC(=O)c1sc(NC(=O)COc2ccc(OC)cc2)nc1C | -15.8 | 4.7 | -15.9 | 17.7 | 20.7
O=C1c2ccccc2C(=O)N1CCC#Cc1ccc2cc(CCO)oc(=O)c2c1 | 11.5 | 72.0* | 1.4 | 9.1 | 20.1
O=C1/C(=N\S(=O)(=O)c2cccs2)C([n+]2cccc(Cc3ccccc3)c2)=C([O-])c2ccccc21 | 33.1 | nt | 50.7* | 48.2* | nt
O=C(c1ccccc1)N1CCN(c2ncnc3c2cnn3-c2ccccc2)CC1 | -31.8 | 19.6 | -5.1 | 15.1 | 11.1
O=C(Nc1ccc([N+](=O)[O-])cc1)Nc1nc(-c2ccc(Cl)s2)cs1 | 27.7 | 3.3 | 57.2* | 27.6 | 10.6
COc1cccc2ccc(CC(O)(c3ccccc3)c3ccccc3)nc12 | nt | -20.9 | nt | nt | 1.3
CCC(CO)Nc1ncc([N+](=O)[O-])cc1C#N (centres undefined) | 0.8 | -7.1 | -2.7 | 27.1 | 2.5
COc1ccccc1N(Cc1ccccc1)S(=O)(=O)c1cccc(C(=O)Nc2ccc(C)cn2)c1 | 0.3 | 50.2* | -2.5 | 32.5 | 1.7
O=C1c2cccc3cccc(c23)C(=O)N1c1cccnc1 | -16.3 | -27.2 | -14.7 | 48.1* | 5.0
Cc1ccnc(Sc2ncccc2[N+](=O)[O-])n1 | -7.7 | -16.8 | 9.1 | 59.5* | 1.5
SMILES | OX1R antag-1 | TAAR1 antagonist | CHO parental Ca | OX1R antag-2 | TAAR1 agonist
CC(=O)Nc1ccc(OCC(=O)Nc2ccc(Cl)c(S(=O)(=O)N3CCOCC3)c2)cc1 | 54.0* | 44.8 | 29.0* | 18.6 | 13.6
Cc1cc(C)c(NC(=O)c2cccc3c2C(=O)N(C2CCCCC2)C3)c(C)c1 | -33.4 | nt | -32.8 | 1.7 | nt
COC(=O)[C@]12C[C@H](CC(=O)NCCC(C)C)C(=O)N(Cc3ccc4c(c3)OCO4)C1=C[C@H](C(C)(C)C)O[C@@H]2C | nt | -31.5 | nt | nt | -2.0
COc1ccc(OCC(O)CNC(C)c2ccccc2)cc1 (centres undefined) | -18.0 | -25.8 | -23.4 | 3.9 | 4.4
CCc1ccc(NC(=O)C2CCN(c3ncnc4c3nc3n4CCCCC3)CC2)cc1 | -3.5 | -12.0 | -24.3 | -5.2 | -0.8
O=C(CCCC(=O)c1ccccc1)NCCc1ccccc1F | -18.8 | 73.3* | -21.6 | 11.5 | 40.4*
COc1ccc(-c2ccc3c(n2)CCCN3S(=O)(=O)c2ccc(OC)cc2)cc1 | nt | 19.6 | nt | nt | 1.8
O=C(Nc1nccs1)c1ccc2nccnc2c1 | -4.2 | 1.1 | -17.5 | 46.1* | -2.6
CCOC(=O)C1=C(COC(=O)/C=C/c2cccc(Cl)c2)NC(=O)NC1C (centres undefined) | -23.0 | 27.9 | -20.1 | 15.2 | 12.5
O=c1ccc(-c2nc3ccccc3n2C(CCc2ccccc2)c2nc3ccccc3[nH]2)c[nH]1 (centres undefined) | nt | -19.3 | nt | nt | 5.1
S=C(NCc1ccccc1)Nc1cccc2cnccc12 | 0.3 | 22.8 | 9.4 | 57.4 | 2.8
S=C(NCCc1ccccc1)Nc1cccc2cnccc12 | 26.2 | 5.6 | 51.7* | 44.3 | 51.5*
NC(=O)CC1NC(=O)c2cc([N+](=O)[O-])cc(I)c2OCCC(C(N)=O)NC(=O)[C@@H]2CCCN2C1=O (some centres undefined) | -15.2 | 0.9 | -11.1 | 61.2* | -0.4
N#Cc1cc2c(nc1Cl)CCC2 | -10.8 | -20.9 | -0.3 | 9.1 | 1.5
O=C(Nc1ccc(C(=O)O)cc1)/C(=C\C=C\c1ccccc1)NC(=O)c1cccc(Br)c1 | -5.8 | 8.6 | -4.6 | 11.0 | -0.2
COc1cccc2sc3cc(C#Cc4ccccn4)ccc3c(=O)c12 | 24.7 | 39.1 | -29.0 | 62.7* | 14.8
CCC(CC)c1nnc(NC(=O)c2ccc3ccccc3n2)s1 | -3.0 | 2.4 | -19.5 | 49.5* | 16.4
COc1ccc(-n2nnnc2C2(C)CCC(=O)N2Cc2ccccc2)cc1 (centres undefined) | nt | 6.2 | nt | nt | 0.8
COc1ccc2[nH]c(=O)c(CN(C(C)=O)c3cc(C)ccc3C)cc2c1 | nt | 1.2 | nt | nt | 1.7
O=C(N[C@H](C(=O)N1CCC[C@H]1C(=O)NC1CCCC1)C1CCCCC1)c1ccco1 | nt | -17.2 | nt | nt | 1.1
Cn1cccc1/C=N/n1c(-c2ccco2)n[nH]c1=S | -8.1 | 3.6 | -6.0 | 11.5 | 1.9
CCCCN1CC(N2CCCC2)CS1(=O)=O (centres undefined) | nt | 4.9 | nt | nt | 0.1
CC1=C(C(=O)N(C)C)CC(CC(=O)NCc2cccs2)C(=O)N1CCCN1CCCC1=O (centres undefined) | nt | -12.6 | nt | nt | 6.9
CN1/C(=C\C(=O)c2cncc(Br)c2)C(C)(C)c2ccccc21 | 37.2 | 0.2 | 38.6* | 19.0 | -0.2
Brc1ccc(N/N=C(/N=Nc2nn[nH]n2)c2ccccc2)cc1 | -9.5 | 19.1 | -8.3 | 47.1* | 4.1

Compound activity as filed in PubChem.
